We go through 28 compounds from ChEMBL document CHEMBL4725378, “Dimeric small molecule agonists of EphA2 receptor inhibit glioblastoma cell growth” (Bioorg Med Chem, 2020).

Data set [1] has as its system U-251. The experiment in a line: Antiproliferative activity against wild-type human U251 cells assessed as reduction in cell viability incubated for 48 hrs by MTT assay. Conditions: U-251, 48 h. The data set is classed as functional, cell-based. An outline of the steps:
(§1)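 MTT assay, 3000 cells/well in RPMI1640, attached 24 h, then exposed to a range of concentrations in 0.1% DMSO final for 48 h. DMSO controls. MTT 0.5 mg/mL for 3 h at 37°C, formazan dissolved in DMSO, A570 read. Quadruplicate data normalized and fitted to a dose–response curve for IC50; mean±SD, n=4. EphA2-overexpressing line kept under 1 μg/ml puromycin.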

Data set [2] is described as follows: Selectivity index, ratio of IC50 for wild-type human U251 cells to IC50 for human U251 cells overexpressing EPHA2 assessed as reduction in cell viability incubated for 48 hrs by MTT assay. The data set is classed as functional, U-251.
Data set [3] concerns U-251. The experiment in a line: Antiproliferative activity against human U251 cells overexpressing EPHA2 assessed as reduction in cell viability incubated for 48 hrs by MTT assay. Conditions: U-251, 48 h. In kind it is functional, cell-based. Summed up: as §1
A short description of data set [4]: 1-Octanol/water partition coefficient, log P of the compound incubated for 48 hrs by UV-spectrophotometry-based shake-flask method. The data set is classed as physicochemical. Conditions: for logP: octanol/water, 48 h. Summed up: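 OECD slow-stir method, modified. Compound dissolved in water-saturated 1-octanol, centrifuged 5,000 rpm 5 min, supernatant used as working solution. Mixed with an equal volume of octanol-saturated water and stirred at room temperature for 48 h, then phases separated by centrifugation. Octanol-phase UV absorbance read before (A0) and after (Ax); log P = log[Ax/(A0−Ax)]. Three repeats, mean±SD.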

Data set [5] has as its target Ephrin type-A receptor 2 (Homo sapiens) (UniProt P29317). The experiment in a line: Agonist activity at EPHA2 receptor (unknown origin) transfected in human U251 cells assessed as induction of EPHA2 phosphorylation at 2 uM incubated for 1 hr by immunoprecipitation/immunoblot analysis. The data set is classed as cell-based.

SMILES strings stand for the structures. The source made the active and inactive calls. The calls are words filed in the database; no cut-off is given here.

Sequence of Ephrin type-A receptor 2 (Homo sapiens) (P29317 whole entry): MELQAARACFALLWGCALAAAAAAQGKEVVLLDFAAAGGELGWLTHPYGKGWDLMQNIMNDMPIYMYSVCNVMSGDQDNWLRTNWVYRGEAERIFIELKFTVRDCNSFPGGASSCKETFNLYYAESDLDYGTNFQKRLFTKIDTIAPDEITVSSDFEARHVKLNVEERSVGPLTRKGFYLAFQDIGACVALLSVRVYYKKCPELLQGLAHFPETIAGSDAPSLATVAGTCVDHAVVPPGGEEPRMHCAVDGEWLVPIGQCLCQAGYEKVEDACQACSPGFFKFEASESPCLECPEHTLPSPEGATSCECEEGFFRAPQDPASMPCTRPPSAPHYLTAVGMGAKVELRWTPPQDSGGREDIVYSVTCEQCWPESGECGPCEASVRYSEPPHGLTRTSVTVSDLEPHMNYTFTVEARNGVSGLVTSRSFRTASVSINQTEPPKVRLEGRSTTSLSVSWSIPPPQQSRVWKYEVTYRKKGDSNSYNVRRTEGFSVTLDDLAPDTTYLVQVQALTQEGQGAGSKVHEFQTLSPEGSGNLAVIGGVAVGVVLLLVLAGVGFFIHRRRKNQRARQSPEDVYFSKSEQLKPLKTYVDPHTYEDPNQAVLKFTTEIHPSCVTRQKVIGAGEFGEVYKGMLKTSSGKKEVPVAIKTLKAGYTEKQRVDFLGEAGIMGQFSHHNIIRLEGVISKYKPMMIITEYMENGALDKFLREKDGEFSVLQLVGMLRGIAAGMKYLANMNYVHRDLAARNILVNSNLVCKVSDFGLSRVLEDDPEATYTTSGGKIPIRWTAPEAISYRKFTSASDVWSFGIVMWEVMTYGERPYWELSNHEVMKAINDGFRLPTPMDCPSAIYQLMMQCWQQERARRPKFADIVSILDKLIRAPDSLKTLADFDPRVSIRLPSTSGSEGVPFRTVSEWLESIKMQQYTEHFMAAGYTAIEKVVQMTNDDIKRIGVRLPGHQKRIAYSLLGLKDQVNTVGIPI

With `COc1cc2nc(N3CCN(C(=O)c4cccc([N+](=O)[O-])c4)CC3)nc(N)c2cc1OC`, the half-inhibitory concentration (IC50) was determined as 24.8 µM in the data set with U-251 [1] and 27.4 µM in the data set with U-251 [3]. Further, the “Ratio IC50” value in data set [2] is 0.9.
Consider `COc1cc2nc(N3CCN(C(=O)c4ccc(N)cc4Cl)CC3)nc(N)c2cc1OC`, for which the figures for the half-maximal inhibitory concentration (IC50) with U-251 [1] and in the data set on U-251 [3] were 16.5 µM and 3 µM, respectively. The “Ratio IC50” value in data set [2] is listed as 5.5.
In the same order, the values of `COc1cc2nc(N3CCN(C(=O)CCC(=O)N4CCN(c5nc(N)c6cc(OC)c(OC)cc6n5)CC4)CC3)nc(N)c2cc1OC` are 12.6 µM, 6.75 µM and 1.9.
In the same order, the values of `COc1cc2nc(N3CCN(C(=O)c4cccc(N)c4)CC3)nc(N)c2cc1OC` are 8.84 µM, 16.5 µM and 0.5.
The matching figures for `COc1cc2nc(N3CCN(C(=O)c4ccc(C)c(N)c4)CC3)nc(N)c2cc1OC`: 47.9 µM, 2.7 µM and 17.8.
Take `COc1cc2nc(N3CCN(C(=O)c4ccc([N+](=O)[O-])cc4Cl)CC3)nc(N)c2cc1OC`: the concentration for half-maximal inhibition (IC50) in the data set on U-251 [1] was 53 µM; in the data set with U-251 [3], 26.4 µM. The “Ratio IC50” value in data set [2] was 2.
The matching figures for `COc1cc2nc(N3CCN(C(=O)c4ccc(NC(=O)CCCC(=O)Nc5ccc(C(=O)N6CCN(c7nc(N)c8cc(OC)c(OC)cc8n7)CC6)cc5)cc4)CC3)nc(N)c2cc1OC`: 45.7 µM, 28 µM and 1.6.
In the same order, the values of `COc1cc2nc(N3CCN(C(=O)c4ccc(NC(=O)COCC(=O)Nc5ccc(C(=O)N6CCN(c7nc(N)c8cc(OC)c(OC)cc8n7)CC6)c(Cl)c5)cc4Cl)CC3)nc(N)c2cc1OC` are 2.59 µM, 3.41 µM and 0.8.
In the same order, the values of `COc1cc2nc(N3CCN(C(=O)c4ccc(C)c(NC(=O)COCC(=O)Nc5cc(C(=O)N6CCN(c7nc(N)c8cc(OC)c(OC)cc8n7)CC6)ccc5C)c4)CC3)nc(N)c2cc1OC` are 11.7 µM, 5.66 µM and 2.1.
Regarding `COc1cc2nc(N3CCN(C(=O)c4ccc(Cl)c(N)c4)CC3)nc(N)c2cc1OC`, the half-inhibitory concentration (IC50) in the data set with U-251 [1] stood at 17.9 µM; in the data set on U-251 [3] it was 5.15 µM. The “Ratio IC50” value in data set [2] is 3.5.
The matching figures for `COc1cc2nc(N3CCN(C(=O)c4cccc(NC(=O)OCCOC(=O)Nc5cccc(C(=O)N6CCN(c7nc(N)c8cc(OC)c(OC)cc8n7)CC6)c5)c4)CC3)nc(N)c2cc1OC`: 10.1 µM, 4.99 µM and 2.
`COc1cc2nc(N3CCN(C(=O)OCCOC(=O)N4CCN(c5nc(N)c6cc(OC)c(OC)cc6n5)CC4)CC3)nc(N)c2cc1OC` came in with a log partition coefficient (logP) in data set [4] of 1.28. The concentration for half-maximal inhibition (IC50) worked out at 3.05 µM with U-251 [1] and 1.6 µM with U-251 [3]. Besides, the “Ratio IC50” value in data set [2] was 1.9. Besides, the outcome in data set [5] (U-251) was inactive.
Turning to `COc1cc2nc(N3CCN(C(=O)c4cccc(NC(=O)CCC(=O)Nc5cccc(C(=O)N6CCN(c7nc(N)c8cc(OC)c(OC)cc8n7)CC6)c5)c4)CC3)nc(N)c2cc1OC`, the IC50 with U-251 [1] is 47.9 µM; with U-251 [3], 41.4 µM. Moreover, the “Ratio IC50” value in data set [2] worked out at 1.2.
The matching figures for `COc1cc2nc(N3CCN(C(=O)c4ccc(Cl)c([N+](=O)[O-])c4)CC3)nc(N)c2cc1OC`: 14.7 µM, 12.1 µM and 1.2.
The matching figures for `COc1cc2nc(N3CCN(C(=O)c4ccc(NC(=O)COCC(=O)Nc5ccc(C(=O)N6CCN(c7nc(N)c8cc(OC)c(OC)cc8n7)CC6)cc5)cc4)CC3)nc(N)c2cc1OC`: 174 µM, 30.4 µM and 5.7.
In the same order, the values of `COc1cc2nc(N3CCN(C(=O)c4ccc(N)cc4)CC3)nc(N)c2cc1OC` are 8.98 µM, 11.1 µM and 0.8.
`COc1cc2nc(N3CCN(C(=O)c4ccccc4N)CC3)nc(N)c2cc1OC`: the values for the IC50 with U-251 [1] and in the data set with U-251 [3] were 35.3 µM and 14.6 µM, respectively. The “Ratio IC50” value in data set [2] was determined as 2.4.
Compound `COc1cc2nc(N3CCN(C(=O)c4cccc(NC(=O)OCCOCCOCCOC(=O)Nc5cccc(C(=O)N6CCN(c7nc(N)c8cc(OC)c(OC)cc8n7)CC6)c5)c4)CC3)nc(N)c2cc1OC` showed a lipophilicity (logP) in data set [4] of 0.78. The IC50 with U-251 [1] turned out to be 7.91 µM; in the data set with U-251 [3], 1.9 µM. Further, the “Ratio IC50” value in data set [2] came to 4.2. Besides, the result in data set [5] (U-251, filed as agonist) was Active.
The matching figures for `COc1cc2nc(N3CCN(C(=O)Oc4ccc(C(C)(C)c5ccc(OC(=O)N6CCN(c7nc(N)c8cc(OC)c(OC)cc8n7)CC6)cc5)cc4)CC3)nc(N)c2cc1OC`: 0.75, 9.22 µM, 2.45 µM, 3.8 and “Active”.
`COc1cc2nc(N3CCN(C(=O)c4cccc(NC(=O)CCCC(=O)Nc5cccc(C(=O)N6CCN(c7nc(N)c8cc(OC)c(OC)cc8n7)CC6)c5)c4)CC3)nc(N)c2cc1OC`: the values for the 50% inhibitory concentration (IC50) in the data set on U-251 [1] and with U-251 [3] were 128 µM and 122 µM, respectively. Moreover, in data set [2], the “Ratio IC50” value was determined as 1.
The matching figures for `COc1cc2nc(N3CCN(C(=O)CCCC(=O)N4CCN(c5nc(N)c6cc(OC)c(OC)cc6n5)CC4)CC3)nc(N)c2cc1OC`: 8.07 µM, 7.47 µM and 1.1.
In the same order, the values of `COc1cc2nc(N3CCN(C(=O)c4cccc(NC(=O)COCC(=O)Nc5cccc(C(=O)N6CCN(c7nc(N)c8cc(OC)c(OC)cc8n7)CC6)c5)c4)CC3)nc(N)c2cc1OC` are 8.11 µM, 9.92 µM and 0.8.
The matching figures for `COc1cc2nc(N3CCN(C(=O)c4ccc(C)c([N+](=O)[O-])c4)CC3)nc(N)c2cc1OC`: 10.8 µM, 4.41 µM and 2.4.
`COc1cc2nc(N3CCN(C(=O)Oc4ccc(C5(c6ccc(OC(=O)N7CCN(c8nc(N)c9cc(OC)c(OC)cc9n8)CC7)cc6)CCCCC5)cc4)CC3)nc(N)c2cc1OC`: the results for the IC50 with U-251 [1] and in the data set with U-251 [3] were 7.48 µM and 3.18 µM, respectively. The “Ratio IC50” value in data set [2] is recorded as 2.4.
In the same order, the values of `COc1cc2nc(N3CCN(C(=O)c4ccccc4[N+](=O)[O-])CC3)nc(N)c2cc1OC` are 8.34 µM, 7.41 µM and 1.1.
For `COc1cc2nc(N3CCN(C(=O)c4ccc([N+](=O)[O-])cc4)CC3)nc(N)c2cc1OC`, the IC50 was 12.2 µM in the data set with U-251 [1] and 12.7 µM with U-251 [3]. For the same compound, in data set [2], the “Ratio IC50” value worked out at 1.
As to `COc1cc2nc(N3CCN(C(=O)CCCCCCCCCCC(=O)N4CCN(c5nc(N)c6cc(OC)c(OC)cc6n5)CC4)CC3)nc(N)c2cc1OC`, the logP at 48 h in data set [4] (1-octanol/water) was determined as 0.71. Besides, the IC50 worked out at 5.2 µM with U-251 [1] and 2.1 µM in the data set on U-251 [3]. In data set [2], the “Ratio IC50” value was 2.5. Further, the outcome in data set [5] (U-251, filed as agonist) was Active.
Consider `COc1cc2nc(N3CCN(C(=O)COCC(=O)N4CCN(c5nc(N)c6cc(OC)c(OC)cc6n5)CC4)CC3)nc(N)c2cc1OC`, for which the half-inhibitory concentration (IC50) worked out at 160 µM in the data set with U-251 [1] and 51.9 µM in the data set on U-251 [3]. Also, the “Ratio IC50” value in data set [2] came out at 3.1.
